pIC50: −log10 of the molar value.

Tested on in the first experiment: not listed separately
Nature of the experiment: Inhibition of hedgehog signaling pathway-mediated PTCH mRNA expression in human DaOY cells after 24 hrs by RT-PCR analysis. It is filed as cell-based.
Settings: not given
In outline:
(§1)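 ASZ001 (murine BCC) or DAOY (human medulloblastoma) cells given analogue at a range of concentrations. Gli1 and Ptch mRNA quantified by qPCR. IC50 given as mean ± SEM of at least two experiments in triplicate.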
As usually defined, the pIC50 is −log10 of the IC50, conventionally taken in molar units. A high value points to a small IC50. Compound `CC(C)CCC[C@@H](C)[C@H]1CC[C@H]2[C@@H](OC(=O)c3ccc(O)cc3)CCC[C@]12C` had a negative-log IC50 (pIC50) of less than 5.00.
In turn, `CC(C)CCC[C@@H](C)[C@H]1CC[C@H]2[C@@H](OC(=O)c3cccc(N)c3)CCC[C@]12C` had a negative-log IC50 (pIC50) of less than 5.00.
Turning to `CC(C)CCC[C@@H](C)[C@H]1CC[C@H]2[C@@H](OC(=O)c3ccccn3)CCC[C@]12C`, the pIC50 was less than 5.00.

Tested on in the next experiment: not listed separately
Nature of the experiment: Inhibition of hedgehog signaling pathway-mediated GLI1 mRNA expression in mouse ASZ001 cells after 24 hrs by RT-PCR analysis. The class given is cell-based. Conditions: ASZ001, 24 h. A digest of the protocol: as §1
`CC(C)CCC[C@@H](C)[C@H]1CC[C@H]2[C@@H](OC(=O)c3ccc(O)cc3)CCC[C@]12C` had a negative-log IC50 (pIC50) of 5.18.
`CC(C)CCC[C@@H](C)[C@H]1CC[C@H]2[C@@H](OC(=O)c3cccc(N)c3)CCC[C@]12C` gave a negative-log IC50 (pIC50) of 5.15.
Same read-out and setting: as for `CC(C)CCC[C@@H](C)[C@H]1CC[C@H]2[C@@H](OC(=O)c3ccccn3)CCC[C@]12C`, the figure is 5.32.

Tested on in the next experiment: not listed separately
Kind of experiment: Inhibition of hedgehog signaling pathway-mediated GLI1 mRNA expression in human DaOY cells after 24 hrs by RT-PCR analysis. The class given is cell-based.
Settings: not given
A digest of the protocol: as §1
`CC(C)CCC[C@@H](C)[C@H]1CC[C@H]2[C@@H](OC(=O)c3ccc(O)cc3)CCC[C@]12C`: the pIC50 is less than 5.00.
`CC(C)CCC[C@@H](C)[C@H]1CC[C@H]2[C@@H](OC(=O)c3cccc(N)c3)CCC[C@]12C` gave a pIC50 of 5.04.
`CC(C)CCC[C@@H](C)[C@H]1CC[C@H]2[C@@H](OC(=O)c3ccccn3)CCC[C@]12C` had a negative-log IC50 (pIC50) of less than 5.00.

Tested on in another experiment: not listed separately
Nature of the experiment: Inhibition of hedgehog signaling pathway-mediated GLI1 mRNA expression in mouse C3H10T1/2 cells assessed as residual activity at 5 uM after 24 hrs by RT-PCR analysis relative to 20alpha-hydroxycholesterol/22(S)-hydroxycholesterol. It is filed as cell-based. The following applies: C3H 10T1/2. In outline: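 C3H10T1/2 cells co-treated with analogue and the oxysterol Hh activators 20α-hydroxycholesterol plus 22(S)-hydroxycholesterol (5 μM each) for 24 h. Gli1 mRNA measured by qPCR as % of OHC-only control (100%). Analogue at 5 μM, or at 0.5 μM where stated.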
With `CC(C)CCC[C@@H](C)[C@H]1CC[C@H]2[C@@H](OC(=O)c3ccc(O)cc3)CCC[C@]12C`, the Activity is 2.4%.
`CC(C)CCC[C@@H](C)[C@H]1CC[C@H]2[C@@H](OC(=O)c3cccc(N)c3)CCC[C@]12C`: the Activity came to 2.4%.
Regarding `CC(C)CCC[C@@H](C)[C@H]1CC[C@H]2[C@@H](OC(=O)c3ccccn3)CCC[C@]12C`, the Activity was 14.1%.

Another experiment concerns the target T1, Vitamin D3 receptor (Homo sapiens) (UniProt P11473).
T1 sequence (whole entry): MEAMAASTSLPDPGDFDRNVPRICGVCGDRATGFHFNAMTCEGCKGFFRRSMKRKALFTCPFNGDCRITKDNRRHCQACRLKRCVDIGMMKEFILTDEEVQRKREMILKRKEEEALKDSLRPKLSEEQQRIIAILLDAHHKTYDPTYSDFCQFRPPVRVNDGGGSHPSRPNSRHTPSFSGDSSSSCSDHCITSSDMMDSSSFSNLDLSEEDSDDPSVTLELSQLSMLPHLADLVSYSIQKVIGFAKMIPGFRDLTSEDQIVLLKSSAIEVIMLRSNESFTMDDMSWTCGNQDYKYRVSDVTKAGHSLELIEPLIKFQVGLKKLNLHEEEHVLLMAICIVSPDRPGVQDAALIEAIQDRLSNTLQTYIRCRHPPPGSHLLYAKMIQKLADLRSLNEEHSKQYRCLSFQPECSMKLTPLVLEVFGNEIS
Nature of the experiment: Competitive binding affinity to full length human VDR by fluorescence polarization assay.
Settings: not given
In outline:
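Fluorescence polarization competition against a tight-binding fluorescent ligand on full-length human VDR. Tested at up to 100 μM, with calcitriol as positive control. At least two separate experiments.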
A general note: Fluorescence polarisation rises when a labelled molecule tumbles more slowly, as on binding a larger partner.
In turn, `CC(C)CCC[C@@H](C)[C@H]1CC[C@H]2[C@@H](OC(=O)c3ccc(O)cc3)CCC[C@]12C` showed an Activity of more than 100 µM.
`CC(C)CCC[C@@H](C)[C@H]1CC[C@H]2[C@@H](OC(=O)c3ccccn3)CCC[C@]12C` came in with an Activity of more than 100 µM.

Tested on in another experiment: not listed separately
Nature of the experiment: Inhibition of hedgehog signaling pathway-mediated GLI1 mRNA expression in mouse C3H10T1/2 cells after 24 hrs by RT-PCR analysis. The following applies: C3H 10T1/2. The class given is cell-based. A digest of the protocol: (§2)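 OHC-stimulated C3H10T1/2 cells (20α- and 22(S)-hydroxycholesterol, 5 μM each) given analogue at a range of concentrations. Gli1 and Ptch mRNA quantified by qPCR. IC50 given as mean ± SEM of at least two experiments run in triplicate.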
Regarding `CC(C)CCC[C@@H](C)[C@H]1CC[C@H]2[C@@H](OC(=O)c3ccc(O)cc3)CCC[C@]12C`, the inhibition entry is “Dose-dependent effect”.
Take `CC(C)CCC[C@@H](C)[C@H]1CC[C@H]2[C@@H](OC(=O)c3cccc(N)c3)CCC[C@]12C`: the inhibition result is “Dose-dependent effect”.
`CC(C)CCC[C@@H](C)[C@H]1CC[C@H]2[C@@H](OC(=O)c3ccccn3)CCC[C@]12C`: the inhibition entry is “Dose-dependent effect”.

Still in this experiment, the particulars now being: C3H 10T1/2, 24 h.
As for `CC(C)CCC[C@@H](C)[C@H]1CC[C@H]2[C@@H](OC(=O)c3ccc(O)cc3)CCC[C@]12C`, the pIC50 is 5.55.
Turning to `CC(C)CCC[C@@H](C)[C@H]1CC[C@H]2[C@@H](OC(=O)c3cccc(N)c3)CCC[C@]12C`, the pIC50 was 5.89.
Compound `CC(C)CCC[C@@H](C)[C@H]1CC[C@H]2[C@@H](OC(=O)c3ccccn3)CCC[C@]12C` showed a pIC50 of 5.33.

In another experiment the target is T2, Vitamin D3 receptor (Mus musculus) (UniProt P48281).
T2 sequence (whole entry): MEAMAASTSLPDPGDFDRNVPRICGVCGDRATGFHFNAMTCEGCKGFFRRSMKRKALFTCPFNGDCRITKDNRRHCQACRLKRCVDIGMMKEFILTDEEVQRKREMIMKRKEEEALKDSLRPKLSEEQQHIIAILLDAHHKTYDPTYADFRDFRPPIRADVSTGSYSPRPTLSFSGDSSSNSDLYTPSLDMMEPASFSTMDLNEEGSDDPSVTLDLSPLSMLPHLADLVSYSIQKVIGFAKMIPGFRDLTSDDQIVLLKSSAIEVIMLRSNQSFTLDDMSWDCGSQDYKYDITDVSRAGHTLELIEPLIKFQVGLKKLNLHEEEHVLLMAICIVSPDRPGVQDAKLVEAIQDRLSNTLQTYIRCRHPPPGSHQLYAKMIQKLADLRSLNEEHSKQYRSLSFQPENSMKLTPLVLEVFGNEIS
Kind of experiment: Activation of VDR in mouse ASZ001 cells assessed as upregulation of CYP24A1 mRNA expression at 5 uM after 24 hrs by RT-PCR analysis relative to DMSO-treated control.
Settings: not given
It is filed as cell-based. A digest of the protocol:
(§3)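 Cyp24A1 mRNA read by qPCR after 24 h exposure at 5 μM. Up-regulation normalized to DMSO control, set to 1.0.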
For the compound `CC(C)CCC[C@@H](C)[C@H]1CC[C@H]2[C@@H](OC(=O)c3ccc(O)cc3)CCC[C@]12C`, the fold change (FC) was determined as 6.3.
In the case of `CC(C)CCC[C@@H](C)[C@H]1CC[C@H]2[C@@H](OC(=O)c3cccc(N)c3)CCC[C@]12C`, the fold change (FC) amounted to 2.5.
For the compound `CC(C)CCC[C@@H](C)[C@H]1CC[C@H]2[C@@H](OC(=O)c3ccccn3)CCC[C@]12C`, the fold change (FC) was 4.8.

For the next experiment, the target named is T2, Vitamin D3 receptor (Mus musculus). Kind of experiment: Activation of VDR in mouse C3H10T1/2 cells assessed as upregulation of CYP24A1 mRNA expression at 5 uM after 24 hrs by RT-PCR analysis relative to DMSO-treated control. The class given is cell-based. Conditions: C3H 10T1/2. In outline: as §3
On to `CC(C)CCC[C@@H](C)[C@H]1CC[C@H]2[C@@H](OC(=O)c3ccc(O)cc3)CCC[C@]12C`, for which the fold change (FC) is 18.8.
For the compound `CC(C)CCC[C@@H](C)[C@H]1CC[C@H]2[C@@H](OC(=O)c3cccc(N)c3)CCC[C@]12C`, the fold change (FC) amounted to 24.3.
Same read-out and setting: the same measure for `CC(C)CCC[C@@H](C)[C@H]1CC[C@H]2[C@@H](OC(=O)c3ccccn3)CCC[C@]12C`: 57.1.

For another experiment, the target named is T1, Vitamin D3 receptor (Homo sapiens). Nature of the experiment: Activation of VDR in human DaOY cells assessed as upregulation of CYP24A1 mRNA expression at 5 uM after 24 hrs by RT-PCR analysis relative to DMSO-treated control.
Settings: not given
It is filed as cell-based. In outline: as §3
`CC(C)CCC[C@@H](C)[C@H]1CC[C@H]2[C@@H](OC(=O)c3ccc(O)cc3)CCC[C@]12C`: the fold change (FC) was 1.5.
For `CC(C)CCC[C@@H](C)[C@H]1CC[C@H]2[C@@H](OC(=O)c3cccc(N)c3)CCC[C@]12C`, the fold change (FC) turned out to be 0.5.
In the case of `CC(C)CCC[C@@H](C)[C@H]1CC[C@H]2[C@@H](OC(=O)c3ccccn3)CCC[C@]12C`, the fold change (FC) worked out at 1.1.

Tested on in the next experiment: not listed separately
Nature of the experiment: Inhibition of hedgehog signaling pathway-mediated PTCH mRNA expression in mouse C3H10T1/2 cells after 24 hrs by RT-PCR analysis. The class given is cell-based. Conditions: C3H 10T1/2, 24 h. A digest of the protocol:
as §2
For `CC(C)CCC[C@@H](C)[C@H]1CC[C@H]2[C@@H](OC(=O)c3ccc(O)cc3)CCC[C@]12C`, the pIC50 is 5.48.
`CC(C)CCC[C@@H](C)[C@H]1CC[C@H]2[C@@H](OC(=O)c3cccc(N)c3)CCC[C@]12C` showed a pIC50 of 5.60.
Compound `CC(C)CCC[C@@H](C)[C@H]1CC[C@H]2[C@@H](OC(=O)c3ccccn3)CCC[C@]12C` gave a negative-log IC50 (pIC50) of 4.90.

The record behind these values is ChEMBL document CHEMBL3259768, “Structure-activity relationships for vitamin D3-based aromatic a-ring analogues as hedgehog pathway inhibitors” (J Med Chem, 2014).
